# Assay results as given in ChEMBL document CHEMBL1125136, “Quinolone antibacterial agents substituted at the 7-position with spiroamines. Synthesis and structure-activity relationships” (1990).
# Legend:
# Enterococcus faecalis [1] = experiment: Evaluated for minimum inhibitory concentration against […] bacteria, Staphylococcus faecalis MGH-2; assay type: functional
# Summary of the method: (§1)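 Broth microdilution MIC by standard technique. Values come from duplicate experiments and are stated as accurate to ±50%.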
# Staphylococcus aureus [2] = experiment: Evaluated for minimum inhibitory concentration against […] bacteria Staphylococcus aureus UC-76; assay type: functional; summary of the method: as §1
# [3] = Evaluated for minimum inhibitory concentration against […] bacteria […] SV-1; assay type: functional; summary of the method: as §1
# Staphylococcus aureus [4] = experiment: Evaluated for minimum inhibitory concentration against […] bacteria Staphylococcus aureus H228; assay type: functional; summary of the method: as §1
# Escherichia coli [5] = experiment: Evaluated for minimum concentration needed to produce linear DNA at an intensity relative to oxolinic acid at 10 mg/mL. by gyrase mediated cleavage of DNA in Escherichia coli 560.; assay type: functional; details: read-out: MIC
# Klebsiella pneumoniae = experiment: Evaluated for minimum inhibitory concentration against gram-negative bacteria Klebsiella pneumoniae MGH-2; assay type: functional; summary of the method: as §1
# Streptococcus pyogenes [6] = experiment: Evaluated for minimum inhibitory concentration against gram-positive bacteria Streptococcus pyogenes C203
# Escherichia coli [7] = experiment: Evaluated for minimum inhibitory concentration against gram-negative bacteria Escherichia coli Vogel; assay type: functional; summary of the method: as §1
# Enterobacter cloacae = experiment: Evaluated for minimum inhibitory concentration against gram-negative bacteria Enterobacter cloacae HA 2646; assay type: functional
# Pseudomonas aeruginosa [8] = experiment: Evaluated for minimum inhibitory concentration against gram-negative bacteria Pseudomonas aeruginosa UI-18; assay type: functional; summary of the method: as §1
# Pseudomonas = experiment: Evaluated for minimum inhibitory concentration against gram-negative bacteria Pseudomonas rettgeri H1771; assay type: functional; summary of the method: as §1
# Streptococcus pyogenes [9] = experiment: In vivo protective dose was determined against Streptococcus pyogenes after subcutaneous administration; details: sc, read-out: PD50
# Pseudomonas aeruginosa [10] = experiment: In vivo protective dose was determined against Pseudomonas aeruginosa UI-18. after peroral administration; assay type: functional; details: po, read-out: PD50
# Summary of the method: (§2)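 Female Charles River CD-1 mice were given an acute, lethal, systemic infection. A single dose of compound was given at the time of challenge, by the route stated in the line, with 16 animals per dose level. The read-out is the median protective dose (PD50, mg/kg). Per the footnote, values come from 16 animals per test, with a mean variation of ±34%.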
# Escherichia coli [11] = experiment: In vivo protective dose for mouse protection assay in Escherichia coli Vogel after peroral administration; assay type: functional; details: po, read-out: PD50; summary of the method: as §2
# Streptococcus pneumoniae [12] = experiment: In vivo protective dose was determined against Streptococcus pneumoniae SV-1 after subcutaneous administration; details: sc, read-out: PD50
# Streptococcus pneumoniae [13] = experiment: In vivo protective dose was determined against Streptococcus pneumoniae SV-1 after peroral administration; details: po, read-out: PD50
# Enterococcus faecalis [14] = experiment: Evaluated for minimum inhibitory concentration against gram-positive bacteria Staphylococcus faecalis MGH-2
# Staphylococcus aureus [15] = experiment: In vivo protective dose was determined against Staphylococcus aureus VC76 after peroral administration; assay type: functional; details: po, read-out: PD50; summary of the method: as §2
# Streptococcus pyogenes [16] = experiment: In vivo protective dose was determined against Streptococcus pyogenes after peroral administration; details: po, read-out: PD50
# Escherichia coli [17] = experiment: In vivo protective dose was determined in mouse protection assay in Escherichia coli Vogel after subcutaneous administration; assay type: functional; details: sc, read-out: PD50; summary of the method: as §2
# Pseudomonas aeruginosa [18] = experiment: In vivo protective dose was determined against Pseudomonas aeruginosa UI-18. after subcutaneous administration; assay type: functional; details: sc, read-out: PD50; summary of the method: as §2
# Staphylococcus aureus [19] = experiment: In vivo protective dose was determined against Staphylococcus aureus VC76. after subcutaneous administration; assay type: functional; details: sc, read-out: PD50; summary of the method: as §2
# Pseudomonas aeruginosa [20] = experiment: Evaluated for minimum inhibitory concentration against gram-negative bacteria Pseudomonas aeruginosa UI-18
# Escherichia coli [21] = experiment: `Evaluated for minimum concentration needed to produce linear DNA at an intensity relative to oxolinic acid at 10 mg/mL. by gyrase mediated cleavage of DNA in Escherichia coli 560.; assay type: functional
# Summary of the method: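 DNA gyrase isolated from Escherichia coli. The read-out is the minimum drug concentration (μg/mL) that induces gyrase-mediated DNA cleavage, giving linear DNA at an intensity relative to oxolinic acid at 10 mg/mL.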
SMILES,MIC (Staphylococcus aureus [2]),MIC [3],MIC (Staphylococcus aureus [4]),minimum concentration for gyrase-mediated DNA cleavage (Escherichia coli [5]),MIC (Klebsiella pneumoniae),MIC (Streptococcus pyogenes [6]),MIC (Escherichia coli [7]),MIC (Enterobacter cloacae),MIC (Pseudomonas aeruginosa [8]),MIC (Pseudomonas),ED50 (Streptococcus pyogenes [9]),ED50 (Pseudomonas aeruginosa [10]),ED50 (Escherichia coli [11]),ED50 (Streptococcus pneumoniae [12]),ED50 (Streptococcus pneumoniae [13]),MIC (Enterococcus faecalis [14]),ED50 (Staphylococcus aureus [15]),ED50 (Streptococcus pyogenes [16]),ED50 (Escherichia coli [17]),ED50 (Pseudomonas aeruginosa [18]),also measured
CCn1cc(C(=O)O)c(=O)c2cc(F)c(N3CCCC4(CCCNC4)C3)c(F)c21 (centres undefined),0.4 µg/mL,6.3 µg/mL,3.1 µg/mL,7.5 µg/mL,6.3 µg/mL,3.1 µg/mL,3.1 µg/mL,6.3 µg/mL,12.5 µg/mL,25 µg/mL,–,–,–,–,–,–,–,–,–,–,MIC (Enterococcus faecalis [1]): 3.1 µg/mL
CC1COc2c(N3CCC4(CCN(C)C4)C3)c(F)cc3c(=O)c(C(=O)O)cn1c23 (centres undefined),0.006 µg/mL,0.2 µg/mL,0.1 µg/mL,1 µg/mL,0.1 µg/mL,0.1 µg/mL,0.025 µg/mL,0.2 µg/mL,0.8 µg/mL,0.4 µg/mL,6 mg/kg,200 mg/kg,14 mg/kg,11.5 mg/kg,63 mg/kg,0.1 µg/mL,12.5 mg/kg,31 mg/kg,4.5 mg/kg,56 mg/kg,ED50 (Staphylococcus aureus [19]): 2.1 mg/kg
CCN1CCC2(CCN(c3c(F)cc4c(=O)c(C(=O)O)cn(CC)c4c3F)C2)C1 (centres undefined),0.1 µg/mL,0.8 µg/mL,0.2 µg/mL,5 µg/mL,0.2 µg/mL,0.4 µg/mL,0.2 µg/mL,0.4 µg/mL,3.1 µg/mL,1.6 µg/mL,38 mg/kg,> 100 mg/kg,13 mg/kg,43 mg/kg,68 mg/kg,0.2 µg/mL,–,70 mg/kg,6 mg/kg,180 mg/kg,–
CCn1cc(C(=O)O)c(=O)c2cc(F)c(N3CCC4(CCN(C)C4)C3)nc21 (centres undefined),0.025 µg/mL,0.8 µg/mL,0.1 µg/mL,10 µg/mL,0.4 µg/mL,0.4 µg/mL,0.1 µg/mL,0.4 µg/mL,1.6 µg/mL,1.6 µg/mL,13 mg/kg,200 mg/kg,11.4 mg/kg,16 mg/kg,30 mg/kg,0.2 µg/mL,8.5 mg/kg,27 mg/kg,4.4 mg/kg,58 mg/kg,ED50 (Staphylococcus aureus [19]): 3.6 mg/kg
CN1CCC2(CCN(c3c(F)cc4c(=O)c(C(=O)O)cn(C5CC5)c4c3F)C2)C1 (centres undefined),0.013 µg/mL,0.05 µg/mL,0.25 µg/mL,0.5 µg/mL,0.1 µg/mL,0.05 µg/mL,0.05 µg/mL,0.05 µg/mL,–,0.2 µg/mL,–,–,5 mg/kg,–,–,0.1 µg/mL,–,–,2 mg/kg,–,MIC (Pseudomonas aeruginosa [20]): 0.8 µg/mL
CCn1cc(C(=O)O)c(=O)c2cc(F)c(N3CCC4(CCN(C)C4)C3)c(F)c21 (centres undefined),0.006 µg/mL,0.4 µg/mL,0.1 µg/mL,1 µg/mL,0.1 µg/mL,0.2 µg/mL,0.006 µg/mL,0.1 µg/mL,0.8 µg/mL,0.8 µg/mL,27 mg/kg,140 mg/kg,8.4 mg/kg,11 mg/kg,43 mg/kg,0.1 µg/mL,9 mg/kg,38 mg/kg,3.4 mg/kg,70 mg/kg,ED50 (Staphylococcus aureus [19]): 4 mg/kg
CCN1CCC2(CCN(c3nc4c(cc3F)c(=O)c(C(=O)O)cn4CC)C2)C1 (centres undefined),0.2 µg/mL,1.6 µg/mL,0.4 µg/mL,–,0.4 µg/mL,1.6 µg/mL,0.4 µg/mL,1.6 µg/mL,3.1 µg/mL,6.3 µg/mL,–,–,10.3 mg/kg,–,–,0.8 µg/mL,–,–,15 mg/kg,–,MIC (Escherichia coli [21]): 5 µg/mL
